# Reference: ChEMBL document CHEMBL1133094 (J Med Chem, 2000)
# What was measured:
# D(1A) dopamine receptor = D(1A) dopamine receptor (Rattus norvegicus, UniProt P18901); experiment: Binding Affinity was determined against Dopamine receptor D1 in rat striatal membranes using [3H]- SCH 23390 radioligand.; type: cell membranes, Striatum, Membrane
# Procedure, shortened: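 Competition binding with rat striatal membranes as tissue source, reported as pKi. The labelled site is the D1-like family (D1 and D5 subtypes), not D1 alone. All compounds were tested as racemates.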
# D(2) dopamine receptor = D(2) dopamine receptor (Rattus norvegicus, UniProt P61169); experiment: Binding Affinity was determined against Dopamine receptor D2 in rat striatal membranes using [3H]- spiperone radioligand.; type: cell membranes, Striatum, Membrane
# Chain of D(2) dopamine receptor (P61169 whole entry): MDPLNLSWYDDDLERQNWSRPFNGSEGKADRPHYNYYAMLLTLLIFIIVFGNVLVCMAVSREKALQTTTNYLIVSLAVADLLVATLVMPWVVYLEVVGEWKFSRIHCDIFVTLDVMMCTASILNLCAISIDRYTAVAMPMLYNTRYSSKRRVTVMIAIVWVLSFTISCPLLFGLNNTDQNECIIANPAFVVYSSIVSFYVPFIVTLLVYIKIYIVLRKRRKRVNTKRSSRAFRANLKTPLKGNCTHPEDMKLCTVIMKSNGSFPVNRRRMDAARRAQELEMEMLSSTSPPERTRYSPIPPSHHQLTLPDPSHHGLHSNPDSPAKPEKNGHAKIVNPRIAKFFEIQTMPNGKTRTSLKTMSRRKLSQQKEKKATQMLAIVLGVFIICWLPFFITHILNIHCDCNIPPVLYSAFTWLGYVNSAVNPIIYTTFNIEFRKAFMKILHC
# Chain of D(1A) dopamine receptor (P18901 whole entry): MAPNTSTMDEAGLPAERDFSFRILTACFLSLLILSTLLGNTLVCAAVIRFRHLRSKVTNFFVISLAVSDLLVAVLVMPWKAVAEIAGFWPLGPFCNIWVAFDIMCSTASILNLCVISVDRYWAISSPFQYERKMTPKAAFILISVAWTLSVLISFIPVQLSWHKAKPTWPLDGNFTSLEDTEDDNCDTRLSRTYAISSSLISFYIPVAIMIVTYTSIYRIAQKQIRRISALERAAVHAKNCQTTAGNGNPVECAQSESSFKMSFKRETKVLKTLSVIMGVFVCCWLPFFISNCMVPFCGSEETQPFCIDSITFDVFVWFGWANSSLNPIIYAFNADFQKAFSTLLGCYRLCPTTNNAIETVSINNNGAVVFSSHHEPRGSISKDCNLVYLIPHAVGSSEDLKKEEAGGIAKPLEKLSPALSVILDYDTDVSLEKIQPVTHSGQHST
SMILES,Ki (D(1A) dopamine receptor) [µM],Ki (D(2) dopamine receptor) [µM]
COc1ccc2c(c1)CC1c3c(ccc(Br)c3CCN1C)O2 (centres undefined),7.59,0.851
CCCN1CCc2c(Br)ccc3c2C1Cc1cc(OC)ccc1O3 (centres undefined),2.45,> 10
COc1cc(Br)cc2c1C(Cc1ccccc1O)N(C)CC2 (centres undefined),1.7,1.82
COc1ccc(Br)c(CC2c3c(O)ccc(Br)c3CCN2C)c1 (centres undefined),0.389,> 10
CCN1CCc2c(Br)ccc(O)c2C1Cc1cc(OC)ccc1Br (centres undefined),1.55,> 10
CCCN1CCc2c(Br)ccc(O)c2C1Cc1cc(OC)ccc1Br (centres undefined),7.41,> 10
COc1cc(Br)c2c(c1)CCN(C)C2Cc1ccccc1O (centres undefined),11.7,7.08
CCN1CCc2c(Br)ccc3c2C1Cc1cc(OC)ccc1O3 (centres undefined),3.47,> 10
CCN1CCc2cc(Br)cc(OC)c2C1Cc1ccccc1O (centres undefined),5.62,2.19
CCN1CCc2cc(OC)cc(Br)c2C1Cc1ccccc1O (centres undefined),3.02,3.09

# The next lines start with the values.
Ki (D(1A) dopamine receptor) [µM],Ki (D(2) dopamine receptor) [µM],SMILES
> 10,1.86,CCN1CCc2cccc3c2C1Cc1cc(OC)ccc1O3 (centres undefined)
3.47,6.46,CCN1CCc2cc(O)cc3c2C1Cc1ccccc1O3 (centres undefined)
3.89,> 10,CCCN1CCc2cccc3c2C1Cc1cc(OC)ccc1O3 (centres undefined)
4.27,9.33,COc1cc2c3c(c1)Oc1ccccc1CC3N(C)CC2 (centres undefined)
2.88,0.275,CN1CCc2cc(O)cc3c2C1Cc1ccccc1O3 (centres undefined)
6.76,> 10,CCN1CCc2cccc3c2C1Cc1cc(O)ccc1O3 (centres undefined)
> 10,8.51,CCN1CCc2cc(OC)cc3c2C1Cc1ccccc1O3 (centres undefined)
> 10,> 10,CCCN1CCc2cc(O)cc3c2C1Cc1ccccc1O3 (centres undefined)
4.79,0.724,CN1CCc2cccc3c2C1Cc1cc(O)ccc1O3 (centres undefined)
> 10,> 10,CCCN1CCc2cccc3c2C1Cc1cc(O)ccc1O3 (centres undefined)
5.25,1.23,COc1ccc2c(c1)CC1c3c(cccc3O2)CCN1C (centres undefined)
> 10,3.47,CCCN1CCc2cc(OC)cc3c2C1Cc1ccccc1O3 (centres undefined)
